# In ChEMBL document CHEMBL4033799, “Stable and Long-Lasting, Novel Bicyclic Peptide Plasma Kallikrein Inhibitors for the Treatment of Diabetic Macular Edema” (J Med Chem, 2018):
# Columns and labels:
# Rattus norvegicus [1] = assay: Toxicity in rat at 125 ug administered as systemic dose; details: in vivo
# [2] = Half life in New Zealand white rabbit eye at 2 mg/ml, administered via ivt injection by HPLC analysis; assay type: ADME, tissue-based, Oryctolagus cuniculus; details: topical or ocular
# Procedure, shortened: (§1)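 Male New Zealand White rabbits (10 weeks old, ~2 kg) received one 50 μL intravitreal injection per eye of peptide at 2 mg/mL in 50 mM sodium phosphate, pH 7.2. Animals were sacrificed at 15 min, 1, 4, 8, 24, 48 and 96 h (3 per time point). Whole vitreous was homogenized, clarified, 0.2 μm filtered and assayed by LC-MS/MS, with a lower limit of detection of 1 ng/mL in vitreous.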
# [3] = Half life in rat plasma at 4 uM measured up to 24 hrs by LC-MS/MS analysis; assay type: ADME, cell-free
# Procedure, shortened: (§2)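 Peptide from a 0.16 mM DMSO stock was added to human, rat or mouse plasma (final 4 μM) or to homogenized human vitreous (final 1 μM), with internal standard. Samples were incubated at 37 °C for up to 24 h and extracted with water/acetonitrile/methanol 1:3:3.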
# [4] = Half life in mouse plasma at 4 uM measured up to 24 hrs by LC-MS/MS analysis; assay type: ADME, cell-free; procedure, shortened: as §2
# [5] = Drug level in New Zealand white rabbit ipsialateral eye vitreous humor at 2 mg/ml, administered via ivt injection at early time point measured up to 100 hrs by LC-MS/MS analysis; assay type: ADME, tissue-based, Oryctolagus cuniculus; details: ipsilateral eye vitreous humor, topical or ocular, read-out: Drug uptake; procedure, shortened: as §1
# Cynomolgus monkey = assay: Toxicity in cynomolgus monkey at 1.25 ug administered as systemic dose; set-up: species or system Macaca fascicularis; details: in vivo
# [6] = Drug level in New Zealand white rabbit ipsialateral eye vitreous humor at 2 mg/ml, administered via ivt injection at late time point measured up to 100 hrs by LC-MS/MS analysis; assay type: ADME, tissue-based, Oryctolagus cuniculus; details: ipsilateral eye vitreous humor, topical or ocular, read-out: Drug uptake; procedure, shortened: as §1
# Plasma kallikrein [7] = molecular target: Plasma kallikrein (Rattus norvegicus, UniProt P14272); assay: Inhibition of recombinant Sprague-Dawley rat plasma kallikrein using fluorogenic H-Pro-Phe-Arg-AMC peptide as substrate preincubated for 15 mins followed by substrate addition measured by fluorescence-based assay; details: read-out: Ki(app)
# (UniProt A0A8D1M4K5) = assay: Inhibition of pig plasma kallikrein using fluorogenic H-Pro-Phe-Arg-AMC peptide as substrate preincubated for 15 mins followed by substrate addition measured by fluorescence-based assay; set-up: species or system Sus scrofa; details: read-out: Ki(app)
# [8] = Drug level in New Zealand white rabbit contralateral eye vitreous humor at 2 mg/ml, administered via ivt injection by LC-MS/MS analysis; assay type: ADME, tissue-based, Oryctolagus cuniculus; details: in vivo, topical_or_ocular
# Plasma kallikrein [9] = molecular target: Plasma kallikrein (Mus musculus, UniProt P26262)
# [10] = molecular target: T1, Complement C1s subcomponent (Homo sapiens, UniProt P09871); assay: Inhibition of recombinant human C-terminal 6His-tagged complement component C1s (1 to 688 residues) expressed in mouse NS0 cells using fluorogenic Z-Lys-SBzl peptide as substrate after 5 mins by fluorescence based assay
# T1 sequence (P09871 whole entry): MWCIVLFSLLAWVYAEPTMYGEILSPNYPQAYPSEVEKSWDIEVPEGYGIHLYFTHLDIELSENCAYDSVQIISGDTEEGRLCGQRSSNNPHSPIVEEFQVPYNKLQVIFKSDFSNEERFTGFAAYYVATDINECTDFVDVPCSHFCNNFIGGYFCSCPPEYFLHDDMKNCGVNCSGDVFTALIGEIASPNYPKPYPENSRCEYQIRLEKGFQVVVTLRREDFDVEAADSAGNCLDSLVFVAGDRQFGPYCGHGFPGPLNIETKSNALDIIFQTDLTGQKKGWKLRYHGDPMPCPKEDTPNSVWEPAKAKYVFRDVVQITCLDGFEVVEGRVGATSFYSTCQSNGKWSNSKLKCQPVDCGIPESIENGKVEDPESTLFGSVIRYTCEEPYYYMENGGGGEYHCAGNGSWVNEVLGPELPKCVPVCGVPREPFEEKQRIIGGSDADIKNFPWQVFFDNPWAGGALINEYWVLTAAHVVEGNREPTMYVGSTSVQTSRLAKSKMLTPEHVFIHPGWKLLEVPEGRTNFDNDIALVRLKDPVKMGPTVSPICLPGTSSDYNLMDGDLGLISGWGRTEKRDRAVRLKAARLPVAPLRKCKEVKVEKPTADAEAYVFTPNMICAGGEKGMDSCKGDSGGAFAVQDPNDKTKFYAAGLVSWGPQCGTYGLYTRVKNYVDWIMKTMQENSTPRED
# Procedure, shortened: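 Human serine proteases were assayed with substrates and conditions set by each supplier's recommendations. Peptides were first screened at 50 μM. Where inhibition was detected, Ki was determined from activity across peptide concentrations using a tight-binding rate equation.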
# Plasma kallikrein [11] = molecular target: Plasma kallikrein (Homo sapiens, UniProt P03952); assay: Inhibition of human plasma kallikrein using fluorogenic H-Pro-Phe-Arg-AMC peptide as substrate preincubated for 15 mins followed by substrate addition measured by fluorescence-based assay; details: read-out: Ki(app)
# [12] = Aqueous solubility of the compound in buffer; assay type: physicochemical
# Mus musculus = assay: Antidiabetic activity in STZ-induced diabetic C57BL/6J mouse model assessed as reduction in retinal vascular permeability at 100 ug administered 4 times via ivt measured at 8 weeks post diabetes onset relative to control; assay type: functional
# Procedure, shortened: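 Diabetes was induced with STZ in male C57BL/6J mice. Peptide was given as repeated intravitreal injections (4 × 100 μg). Retinal permeability was read as FITC-BSA extravasation 8 weeks after diabetes onset and compared with vehicle-treated diabetic mice. The anti-VEGFR2 antibody DC101 (6.2 μg/eye, single dose) served as positive control.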
# Rattus norvegicus [13] = assay: Antiinflammatory activity in ip dosed Sprague-Dawley rat carrageenan-induced paw edema model assessed as inhibition of edema pretreated for 15 mins followed by carrageenan challenge measured up to 6 hrs; assay type: functional, organism-based
# Procedure, shortened: (§3)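 Male Sprague-Dawley rats received peptide IP (30, 10 or 3 mg/kg), or indomethacin IP at 5 mg/kg, 15 min before subplantar carrageenan. Paw volume was followed over time against a vehicle group.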
# Rattus norvegicus [14] = assay: Antiinflammatory activity in Sprague-Dawley rat assessed as inhibition carrageenan-induced paw edema at 30 mg/kg, ip pretreated for 15 mins followed by carrageenan challenge measured at 4 hrs post carrageenan challenge; assay type: functional; procedure, shortened: as §3
# Rattus norvegicus [15] = assay: Antiinflammatory activity in Sprague-Dawley rat assessed as inhibition carrageenan-induced paw edema at 30 mg/kg, ip pretreated for 15 mins followed by carrageenan challenge measured at 6 hrs post carrageenan challenge; assay type: functional; procedure, shortened: as §3
# Plasma = assay: Anti-coagulating activity in factor 8-deficient human plasma assessed as increase in coagulation time at 10 uM by aPTT assay; assay type: functional
# Procedure, shortened: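 Clotting time measured on a coagulation analyzer using actin FS, 0.025 M CaCl2, FVIII-deficient human plasma and Owren's Veronal Buffer pH 7.35, run per the manufacturer's instructions. Peptide tested from zero (vehicle) up to 10 μM. Each point is the mean ± SD of triplicates.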
# Rattus norvegicus [16] = assay: Antiinflammatory activity in Sprague-Dawley rat assessed as inhibition carrageenan-induced paw edema at 30 mg/kg, ip pretreated for 15 mins followed by carrageenan challenge measured at 1 hr post carrageenan challenge; assay type: functional; procedure, shortened: as §3
# Rattus norvegicus [17] = assay: Antiinflammatory activity in Sprague-Dawley rat assessed as inhibition carrageenan-induced paw edema at 30 mg/kg, ip pretreated for 15 mins followed by carrageenan challenge measured at 2 hrs post carrageenan challenge; assay type: functional; procedure, shortened: as §3
# Plasma kallikrein (Homo sapiens, UniProt P03952), sequence (P03952 20-390 limits assumed): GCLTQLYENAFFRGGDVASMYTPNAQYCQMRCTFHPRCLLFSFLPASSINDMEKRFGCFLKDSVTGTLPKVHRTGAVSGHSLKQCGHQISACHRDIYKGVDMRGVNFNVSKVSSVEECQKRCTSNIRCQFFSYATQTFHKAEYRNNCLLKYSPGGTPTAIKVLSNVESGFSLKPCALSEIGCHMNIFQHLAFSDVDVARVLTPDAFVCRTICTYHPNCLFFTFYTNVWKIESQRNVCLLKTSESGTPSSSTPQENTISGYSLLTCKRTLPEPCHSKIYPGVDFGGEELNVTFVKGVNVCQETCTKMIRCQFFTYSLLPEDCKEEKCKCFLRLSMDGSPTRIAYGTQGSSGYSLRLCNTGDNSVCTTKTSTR
# Plasma kallikrein (Homo sapiens, UniProt P03952), sequence (P03952 391-638 limits assumed): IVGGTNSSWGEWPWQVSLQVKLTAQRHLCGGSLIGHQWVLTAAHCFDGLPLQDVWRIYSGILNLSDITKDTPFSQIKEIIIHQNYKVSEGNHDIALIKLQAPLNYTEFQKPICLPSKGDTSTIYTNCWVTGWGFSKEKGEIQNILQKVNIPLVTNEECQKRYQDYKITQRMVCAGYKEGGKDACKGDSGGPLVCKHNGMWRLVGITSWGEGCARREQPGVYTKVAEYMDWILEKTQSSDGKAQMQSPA
# Plasma kallikrein (Rattus norvegicus, UniProt P14272), sequence (P14272 20-390 limits assumed): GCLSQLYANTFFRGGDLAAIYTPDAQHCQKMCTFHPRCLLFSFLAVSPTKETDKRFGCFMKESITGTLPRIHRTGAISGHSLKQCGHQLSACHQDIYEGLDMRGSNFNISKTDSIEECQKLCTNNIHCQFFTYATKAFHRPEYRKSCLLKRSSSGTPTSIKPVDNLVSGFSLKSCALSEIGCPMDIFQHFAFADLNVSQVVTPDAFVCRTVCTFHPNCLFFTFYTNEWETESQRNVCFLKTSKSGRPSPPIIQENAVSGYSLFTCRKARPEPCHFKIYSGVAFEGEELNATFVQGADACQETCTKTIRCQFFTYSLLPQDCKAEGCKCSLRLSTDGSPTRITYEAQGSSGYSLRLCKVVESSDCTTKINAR
# Plasma kallikrein (Rattus norvegicus, UniProt P14272), sequence (P14272 391-638 limits assumed): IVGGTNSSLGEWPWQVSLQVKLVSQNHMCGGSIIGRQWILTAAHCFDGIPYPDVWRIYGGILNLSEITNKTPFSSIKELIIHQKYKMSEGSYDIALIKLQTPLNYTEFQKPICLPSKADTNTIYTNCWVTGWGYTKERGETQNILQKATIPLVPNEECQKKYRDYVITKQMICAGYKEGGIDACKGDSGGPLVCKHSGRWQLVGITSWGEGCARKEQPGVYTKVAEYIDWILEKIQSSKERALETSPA
# Plasma kallikrein (Mus musculus, UniProt P26262), sequence (P26262 20-390 limits assumed): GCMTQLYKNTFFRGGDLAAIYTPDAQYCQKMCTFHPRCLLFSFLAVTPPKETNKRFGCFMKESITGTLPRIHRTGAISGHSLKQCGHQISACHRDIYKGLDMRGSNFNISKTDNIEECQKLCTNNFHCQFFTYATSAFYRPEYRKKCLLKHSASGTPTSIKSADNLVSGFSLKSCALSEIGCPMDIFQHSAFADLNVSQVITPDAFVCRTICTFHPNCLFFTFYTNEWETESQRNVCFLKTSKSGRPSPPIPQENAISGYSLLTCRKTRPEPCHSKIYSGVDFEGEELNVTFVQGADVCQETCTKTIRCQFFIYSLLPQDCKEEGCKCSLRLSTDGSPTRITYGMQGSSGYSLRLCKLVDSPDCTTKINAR
# Plasma kallikrein (Mus musculus, UniProt P26262), sequence (P26262 391-638 limits assumed): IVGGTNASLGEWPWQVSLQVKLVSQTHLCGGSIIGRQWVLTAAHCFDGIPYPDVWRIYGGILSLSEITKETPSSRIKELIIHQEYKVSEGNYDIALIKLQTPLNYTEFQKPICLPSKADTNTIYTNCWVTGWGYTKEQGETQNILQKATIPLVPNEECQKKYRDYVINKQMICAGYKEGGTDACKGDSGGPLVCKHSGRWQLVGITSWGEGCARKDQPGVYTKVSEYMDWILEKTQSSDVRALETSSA
smiles,measurement,setting,value
CC(=O)N[C@H]1CSCc2cc3cc(c2)CSC[C@H](NC(=O)[C@H](CCCCNC(=N)N)NC(=O)[C@H](Cc2ccc(O)cc2)NC(=O)[C@@H]2CCN2C(=O)[C@H](Cc2ccccc2)NC(=O)[C@H](CO)NC1=O)C(=O)N[C@@H](C)CN[C@@H](Cc1cnc[nH]1)C(=O)N[C@@H](CCC(N)=O)C(=O)N[C@@H](CC(=O)O)C(=O)N[C@@H](CC(C)C)C(=O)N[C@H](C(=O)O)CSC3,Activity,Rattus norvegicus [1],Non-Toxic
same,half-life,[2],39 h
same,half-life at 4 µM,[3],> 24 h
same,half-life at 4 µM,[4],> 24 h
same,concentration at 100 h,[5],45 µM
same,Activity,Cynomolgus monkey,Non-Toxic
same,concentration at 100 h,[6],8 µM
CC[C@H](C)[C@@H]1NC(=O)[C@H](CC(=O)O)NC(=O)[C@@H]2CCCN2C(=O)[C@H](Cc2ccc(O)cc2)NC(=O)[C@H](Cc2ccc(O)cc2)NC(=O)[C@H](C(C)C)NC(=O)[C@@H]2CSCc3cc(cc(c3)CSC[C@@H](C(=O)N[C@@H](C)C(=O)N(C)CC(=O)N(C)CC(=O)N(C)CC(=O)N[C@H](CCCNC(=N)N)C(=O)N[C@H](CCCNC(=N)N)C(=O)O)NC1=O)CSC[C@H](NC(C)=O)C(=O)N[C@@H](CO)C(=O)N[C@@H](Cc1ccccc1)C(=O)N1CCC1C(=O)N[C@@H](Cc1ccc(O)cc1)C(=O)N[C@@H](CCCCNC(=N)N)C(=O)N2 (stereo not given in full),half-life,[2],22 h
same,Ki,Plasma kallikrein [7],5.5 nM
same,Ki,(UniProt A0A8D1M4K5),300 nM
same,Drug uptake,[8],1 ng/mL
same,Ki,Plasma kallikrein [9],45 nM
same,Ki,[10],> 50000 nM
same,Ki,Plasma kallikrein [11],0.25 nM
CC(=O)N[C@H]1CSCc2cc3cc(c2)CSC[C@H](C(=O)N[C@@H](C)C(=O)N(C)CC(=O)N(C)CC(=O)N(C)CC(=O)N[C@H](CCCNC(=N)N)C(=O)N[C@H](CCCNC(=N)N)C(=O)O)NC(=O)[C@H](CC(C)C)NC(=O)[C@@H]2CCCN2C(=O)[C@H](C)NC(=O)[C@H](CC(=O)O)NC(=O)[C@H](Cc2c[nH]c4ccccc24)NC(=O)[C@@H]2CCCN2C(=O)[C@H](CSC3)NC(=O)[C@H](Cc2c[nH]c3ccccc23)NC(=O)[C@@H]2CCCN2C(=O)[C@H](CC(N)=O)NC(=O)[C@H](Cc2c[nH]c3ccccc23)NC(=O)[C@H]([C@@H](C)O)NC(=O)[C@H](CC(N)=O)NC1=O,solubility,[12],Soluble
same,inhibition (INH),Mus musculus,36%
same,inhibition,Rattus norvegicus [13],Dose-dependent effect
same,half-life at 4 µM,[3],> 24 h
same,half-life at 4 µM,[4],> 24 h
same,inhibition in vivo at 30 mg/kg,Rattus norvegicus [14],60%
same,inhibition in vivo at 30 mg/kg,Rattus norvegicus [15],64%
same,Activity,Plasma,< 5%
same,Ki,[10],> 50000 nM
same,inhibition in vivo at 30 mg/kg,Rattus norvegicus [16],71%
same,inhibition in vivo at 30 mg/kg,Rattus norvegicus [17],59%
